Measurements from ChEMBL document CHEMBL1177781, “Synthesis and SAR of potent inhibitors of the Hepatitis C virus NS3/4A protease: exploration of P2 quinazoline substituents” (Bioorg Med Chem Lett, 2010).

Columns and labels:
[1] = Inhibition of HCV 1a NS3/4A protease; parameters: species or system Hepatitis C virus subtype 1a
How it was run: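 Enzyme inhibition was determined as Ki against recombinant full-length NS3 enzyme, following a literature procedure, in an external laboratory.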

Hepatitis C virus = test: Antiviral activity against HCV1b infected in human Huh7 cells assessed as inhibition viral subgenomic replication; type: functional, organism-based, Hepacivirus hominis; conditions: genotype 1b, Huh-7
How it was run: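 Cell-based EC50 was measured in Huh7 cells carrying the subgenomic bicistronic HCV replicon clone ET, with a luciferase read-out.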

Liver microsomes = test: Intrinsic clearance in human liver microsomes; type: ADME, Microsome
How it was run: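 Metabolic stability in human liver microsomes was expressed as intrinsic clearance (Cl_int, µL/min/mg).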

[2] = Apparent permeability across human Caco-2 cells; type: ADME, cell-based
[3] = (§1) Clearance in Sprague-Dawley rat at 2 mg/kg, iv; type: ADME, organism-based; parameters: dose 2 mg/kg, route intravenous; conditions: Sprague-Dawley, in vivo
How it was run: (§2)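 Male Sprague–Dawley rats (n = 2 per route) received a single intravenous dose (2 mg base-equiv/kg) or an oral dose. Mean plasma levels were followed to derive Cl, Vdss, AUC, Cmax, Tmax, T1/2 and F. Liver-to-plasma ratio was determined at 6 h.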

[4] = AUC in Sprague-Dawley rat at 10 mg/kg, po; type: ADME, organism-based; parameters: dose 10 mg/kg, route oral; conditions: plasma; how it was run: as §2
[5] = Cmax in Sprague-Dawley rat at 10 mg/kg, po; type: ADME, organism-based; parameters: dose 10 mg/kg, route oral; conditions: in vivo; how it was run: as §2
[6] = Tmax in Sprague-Dawley rat at 10 mg/kg, po; type: ADME, organism-based; parameters: dose 10 mg/kg, route oral; conditions: in vivo; how it was run: as §2
[7] = Half life in Sprague-Dawley rat at 10 mg/kg, po; type: ADME, organism-based; parameters: dose 10 mg/kg, route oral; conditions: in vivo; how it was run: as §2
[8] = Oral bioavailability in Sprague-Dawley rat at 10 mg/kg; type: ADME, organism-based; conditions: in vivo; how it was run: as §2
[9] = Ratio of drug level in liver to plasma in Sprague-Dawley rat at 10 mg/kg, po after 6 hrs; type: ADME, organism-based; parameters: dose 10 mg/kg, route oral; how it was run: as §2
[10] = Ratio of drug level in liver to plasma in Sprague-Dawley rat at 2 mg/kg, iv after 6 hrs; type: ADME, organism-based; parameters: dose 2 mg/kg, route intravenous; how it was run: as §2
Rattus norvegicus [11] = test: as §1; type: ADME, organism-based; parameters: dose 2 mg/kg, route intravenous; conditions: in vivo; how it was run: as §2
Rattus norvegicus [12] = test: AUC in Sprague-Dawley rat at 2 mg/kg, iv; type: ADME, organism-based, Plasma; parameters: dose 2 mg/kg, route intravenous; conditions: in vivo; how it was run: as §2

SMILES | Ki [1] [nM] | EC50 (Hepatitis C virus) [nM] | CL (Liver microsomes) [µL/min] | Papp [2] [×10⁻⁶ cm/s] | also measured
CN1CCCC/C=C\[C@@H]2C[C@@]2(C(=O)NS(=O)(=O)C2CC2)NC(=O)[C@@H]2C[C@@H](Oc3nc(-c4ccccc4)nc4ccccc34)C[C@H]2C1=O | 0.4 | 52 | 58 | 21 | –
CC(C)c1csc(-c2nc(O[C@@H]3C[C@H]4C(=O)N[C@]5(C(=O)NS(=O)(=O)C6CC6)C[C@H]5/C=C\CCCCN(C)C(=O)[C@@H]4C3)c3ccccc3n2)n1 | 0.8 | 120 | – | – | –
COc1ccc2c(O[C@@H]3C[C@H]4C(=O)N[C@]5(C(=O)NS(=O)(=O)C6CC6)C[C@H]5/C=C\CCCCN(C)C(=O)[C@@H]4C3)ncnc2c1C | > 1000 | > 1000 | – | – | –
COc1ccc2c(O[C@@H]3C[C@H]4C(=O)N[C@]5(C(=O)NS(=O)(=O)C6CC6)C[C@H]5/C=C\CCCCN(C)C(=O)N4C3)nc(-c3cccc(C)n3)nc2c1C | 0.9 | 130 | – | – | –
COc1ccc(-c2nc(O[C@@H]3C[C@H]4C(=O)N[C@]5(C(=O)NS(=O)(=O)C6CC6)C[C@H]5/C=C\CCCCN(C)C(=O)N4C3)c3ccc(OC)c(C)c3n2)cc1 | 0.6 | 3 | 8 | 33 | –
CN1CCCC/C=C\[C@@H]2C[C@@]2(C(=O)NS(=O)(=O)C2CC2)NC(=O)[C@@H]2C[C@@H](Oc3nc(N4CCOCC4)nc4ccccc34)C[C@H]2C1=O | 6.2 | 390 | – | – | –
COc1ccc2c(O[C@@H]3C[C@H]4C(=O)N[C@]5(C(=O)NS(=O)(=O)C6CC6)C[C@H]5/C=C\CCCCN(C)C(=O)N4C3)nc(-c3cccnc3)nc2c1C | 2.8 | 13 | – | – | –
COc1ccc2c(O[C@@H]3C[C@H]4C(=O)N[C@]5(C(=O)NS(=O)(=O)C6CC6)C[C@H]5/C=C\CCCCN(C)C(=O)[C@@H]4C3)nc(-c3ccccc3)nc2c1 | 0.4 | 14 | 88 | 13 | –
COc1ccc(-c2nc(O[C@@H]3C[C@H]4C(=O)N[C@]5(C(=O)NS(=O)(=O)C6CC6)C[C@H]5/C=C\CCCCN(C)C(=O)[C@@H]4C3)c3ccc(OC)c(C)c3n2)cc1 | 0.6 | 8 | 11 | 9 | –
COc1ccc2c(O[C@@H]3C[C@H]4C(=O)N[C@]5(C(=O)NS(=O)(=O)C6CC6)C[C@H]5/C=C\CCCCN(C)C(=O)[C@@H]4C3)nc(-c3nc(C(C)C)cs3)nc2c1 | 1.2 | 58 | 76 | – | –
CN1CCN(c2nc(O[C@@H]3C[C@H]4C(=O)N[C@]5(C(=O)NS(=O)(=O)C6CC6)C[C@H]5/C=C\CCCCN(C)C(=O)[C@@H]4C3)c3ccccc3n2)CC1 | 1.2 | 830 | – | – | –

Now those with a lower Ki [1], led by results:

Ki [1] [nM] | EC50 (Hepatitis C virus) [nM] | CL (Liver microsomes) [µL/min] | Papp [2] [×10⁻⁶ cm/s] | SMILES | also measured
0.3 | 23 | 26 | 38 | COc1ccc2c(O[C@@H]3C[C@H]4C(=O)N[C@]5(C(=O)NS(=O)(=O)C6CC6)C[C@H]5/C=C\CCCCCNC(=O)N4C3)nc(-c3ccccc3)nc2c1C | –
0.3 | 16 | < 6 | 32 | COc1ccc2c(O[C@@H]3C[C@H]4C(=O)N[C@]5(C(=O)NS(=O)(=O)C6CC6)C[C@H]5/C=C\CCCCN(C)C(=O)N4C3)nc(-c3ccc(F)cc3)nc2c1C | clearance [3]: 9.33 mL/min/kg; AUC [4]: 11 µM·h; Cmax [5]: 2600 nM; Tmax [6]: 5 h; Kp at 6 h [9]: 42
0.2 | 11 | 32 | 20 | COc1ccc2c(O[C@@H]3C[C@H]4C(=O)N[C@]5(C(=O)NS(=O)(=O)C6CC6)C[C@H]5/C=C\CCCCN(C)C(=O)[C@@H]4C3)nc(-c3ccc(F)cc3)nc2c1 | –
0.2 | 7 | 14 | 0.4 | COc1ccc2c(O[C@@H]3C[C@H]4C(=O)N[C@]5(C(=O)NS(=O)(=O)C6CC6)C[C@H]5/C=C\CCCCN(C)C(=O)N4C3)nc(-c3ccncc3)nc2c1C | –
0.2 | 16 | 20 | 32 | COc1ccc2c(O[C@@H]3C[C@H]4C(=O)N[C@]5(C(=O)NS(=O)(=O)C6CC6)C[C@H]5/C=C\CCCCCNC(=O)N4C3)nc(-c3ccc(F)cc3)nc2c1C | clearance [3]: 26.7 mL/min/kg; Kp at 6 h [10]: 2.5; AUC [4]: 1.7 µM·h; Cmax [5]: 390 nM; Tmax [6]: 2 h; bioavailability [8]: 38%; Kp at 6 h [9]: 100
0.2 | 11 | 17 | 26 | COc1ccc2c(O[C@@H]3C[C@H]4C(=O)N[C@]5(C(=O)NS(=O)(=O)C6CC6)C[C@H]5/C=C\CCCCN(C)C(=O)N4C3)nc(-c3ccccc3)nc2c1C | CL (Rattus norvegicus [11]): 11.5 mL/min/kg; AUC (Rattus norvegicus [12]): 8.4 µM·h; Kp at 6 h [10]: 38; AUC [4]: 15 µM·h; Cmax [5]: 3400 nM; Tmax [6]: 5 h; bioavailability [8]: 73%; Kp at 6 h [9]: 32
0.1 | 5 | < 6 | 13 | COc1ccc2c(O[C@@H]3C[C@H]4C(=O)N[C@]5(C(=O)NS(=O)(=O)C6CC6)C[C@H]5/C=C\CCCCN(C)C(=O)[C@@H]4C3)nc(-c3ccccc3)nc2c1C | clearance [3]: 16.7 mL/min/kg; AUC [4]: 3.3 µM·h; Cmax [5]: 660 nM; Tmax [6]: 2 h; half-life [7]: 3.8 h; bioavailability [8]: 40%
